From ChEMBL document CHEMBL5223148, “Design, synthesis, and bioactivity evaluation of novel 1-(4-(benzylsulfonyl)-2-nitrophenyl) derivatives as potential anti-inflammatory agents against LPS-induced acute lung injury” (Bioorg Med Chem Lett, 2023)
Active and inactive are the calls of the source. The rule behind the calls is not given here.

What was measured:
J774.A1 [1] = assay: Antiinflammatory activity in mouse J774.A1 cells assessed as decrease in LPS-induced TNF-alpha secretion preincubated for 30 mins followed by LPS stimulation and measured after 24 hrs by ELISA; format: functional, cell-based; details: for Activity: time 24.5 hrs
Method in brief: (§1)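 J774A.1 cells pretreated 30 min across a concentration range, then challenged with LPS at 0.5 μg/mL for 24 h. Secreted IL-6 or TNF-α measured in the medium by ELISA, and IC50 taken from dose–response. Mean ± SEM of 3 independent experiments.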

J774.A1 [2] = assay: Antiinflammatory activity in mouse J774.A1 cells assessed as decrease in LPS-induced IL-6 secretion preincubated for 30 mins followed by LPS stimulation and measured after 24 hrs by ELISA; format: functional, cell-based; details: for Activity: time 24.5 hrs; method in brief: as §1
J774.A1 [3] = assay: Antiinflammatory activity in mouse J774.A1 cells assessed as decrease in LPS-induced TNF-alpha secretion at 20 uM preincubated for 30 mins followed by LPS stimulation and measured after 24 hrs by ELISA; format: functional; design: scale not given: the % may be the effect or the level left; details: time 24.5 hrs
Method in brief: (§2)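 J774A.1 macrophages pretreated 30 min with 20 μM compound, DMSO as negative control. Cells then stimulated with LPS at 0.5 μg/mL for 24 h. IL-6 and TNF-α in the culture medium measured by ELISA.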

J774.A1 [4] = assay: Antiinflammatory activity in mouse J774.A1 cells assessed as decrease in LPS-induced IL-6 secretion at 20 uM preincubated for 30 mins followed by LPS stimulation and measured after 24 hrs by ELISA; format: functional; design: scale not given: the % may be the effect or the level left; details: time 24.5 hrs; method in brief: as §2
Mus musculus [5] = assay: Antiinflammatory activity in C57BL/6J mouse model of LPS-induced acute lung injury assessed as reduction in IL-6 production in serum at 20 mg/kg, po administered 30 mins prior to LPS treatment and measured after 6 hrs; format: functional, organism-based; details: time 6.5 hrs
Method in brief: (§3)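 Mice dosed orally 30 min before intratracheal LPS at 5 mg/kg; sham mice received a similar volume of saline. Animals sacrificed 6 h after LPS, and blood and BALF collected. TNF-α and IL-6 measured in serum and in BALF. Mean ± SEM, n = 8, compared with the LPS-only group.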

Mus musculus [6] = assay: Antiinflammatory activity in C57BL/6J mouse model of LPS-induced acute lung injury assessed as reduction in […] infiltration at 20 mg/kg, po administered 30 mins prior to LPS treatment and measured after 6 hrs by F4/80 antibody staining based assay; format: functional, organism-based; details: time 6.5 hrs
Method in brief: (§4)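 Oral pretreatment 30 min before intratracheal LPS at 5 mg/kg, with a saline sham group. Lungs taken at 6 h. Sections immunostained for F4/80 (macrophage marker) or for p-p65, counterstained with hematoxylin. Percentage of positive cells assessed.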

Mus musculus [7] = assay: Antiinflammatory activity in C57BL/6J mouse model of LPS-induced acute lung injury assessed as reduction in neutrophil count in BALF at 20 mg/kg, po administered 30 mins prior to LPS treatment and measured after 6 hrs by Wright and Giemsa staining based analysis; format: functional, organism-based; details: time 6.5 hrs
Method in brief: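 Oral dosing 30 min before intratracheal LPS at 5 mg/kg, with a saline sham group. BALF collected at 6 h and neutrophils counted by Wright-Giemsa staining, given relative to control. Mean ± SEM, n = 8.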

Mus musculus [8] = assay: Antiinflammatory activity in C57BL/6J mouse model of LPS-induced acute lung injury assessed as reduction in pulmonary congestion at 20 mg/kg, po administered 30 mins prior to LPS treatment and measured after 6 hrs by H and E staining based assay; format: functional, organism-based; details: time 6.5 hrs
Method in brief: (§5)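 Oral pretreatment 30 min before intratracheal LPS at 5 mg/kg, with a saline sham group. Lungs harvested 6 h later. H&E-stained sections scored for alveolar septal thickness, pulmonary congestion, inflammatory infiltration and tissue destruction.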

Mus musculus [9] = assay: Antiinflammatory activity in C57BL/6J mouse model of LPS-induced acute lung injury assessed as reduction in tissue destruction at 20 mg/kg, po administered 30 mins prior to LPS treatment and measured after 6 hrs by H and E staining based assay; format: functional, organism-based; details: time 6.5 hrs; method in brief: as §5
Mus musculus [10] = assay: Antiinflammatory activity in C57BL/6J mouse model of LPS-induced acute lung injury assessed as reduction in IL-6 production in BALF at 20 mg/kg, po administered 30 mins prior to LPS treatment and measured after 6 hrs; format: functional, organism-based; details: time 6.5 hrs; method in brief: as §3
Mus musculus [11] = assay: Antiinflammatory activity in C57BL/6J mouse model of LPS-induced acute lung injury assessed as reduction in TNF-alpha production in BALF at 20 mg/kg, po administered 30 mins prior to LPS treatment and measured after 6 hrs; format: functional, organism-based; details: time 6.5 hrs; method in brief: as §3
Mus musculus [12] = assay: Antiinflammatory activity in C57BL/6J mouse model of LPS-induced acute lung injury assessed as reduction in TNF-alpha production in serum at 20 mg/kg, po administered 30 mins prior to LPS treatment and measured after 6 hrs; format: functional, organism-based; details: time 6.5 hrs; method in brief: as §3
Mus musculus [13] = assay: Antiinflammatory activity in C57BL/6J mouse model of LPS-induced acute lung injury assessed as reduction in p-p65 level at 20 mg/kg, po administered 30 mins prior to LPS treatment and measured after 6 hrs by immunohistochemical analysis; format: functional, organism-based; details: time 6.5 hrs; method in brief: as §4
Mus musculus [14] = assay: Antiinflammatory activity in C57BL/6J mouse model of LPS-induced acute lung injury assessed as reduction in alveolar septa thickness at 20 mg/kg, po administered 30 mins prior to LPS treatment and measured after 6 hrs by H and E staining based assay; format: functional, organism-based; details: time 6.5 hrs; method in brief: as §5
Mus musculus [15] = assay: Antiinflammatory activity in C57BL/6J mouse model of LPS-induced acute lung injury assessed as reduction in inflammatory infiltration at 20 mg/kg, po administered 30 mins prior to LPS treatment and measured after 6 hrs by H and E staining based assay; format: functional, organism-based; details: time 6.5 hrs; method in brief: as §5

Compound | Activity (J774.A1 [3]) | Activity (J774.A1 [4]) | further results
O=[N+]([O-])c1ccc(N2CCN(c3ccc(S(=O)(=O)Cc4cccc(F)c4)cc3[N+](=O)[O-])CC2)cc1 | 12.18% | 68.87% | IC50 (J774.A1 [1]): 23.4 µM; Activity (J774.A1 [1]): Active; IC50 (J774.A1 [2]): 6.01 µM; Activity (J774.A1 [2]): Dose-Dependent Effect
COc1cccc(CS(=O)(=O)c2ccc(N3CCN(c4ccc([N+](=O)[O-])cc4)CC3)c([N+](=O)[O-])c2)c1 | inactive | 66.21% | 
COc1cccc(CS(=O)(=O)c2ccc(N3CCN(Cc4cccc([N+](=O)[O-])c4)CC3)c([N+](=O)[O-])c2)c1 | inactive | 41.95% | 
O=[N+]([O-])c1ccc(CN2CCN(c3ccc(S(=O)(=O)Cc4ccc(F)cc4)cc3[N+](=O)[O-])CC2)cc1 | 26.45% | 71.54% | Activity (J774.A1 [1]): inactive; Activity (J774.A1 [2]): inactive
CN(C)c1ccc(S(=O)(=O)Cc2cccc(F)c2)cc1[N+](=O)[O-] | inactive | inactive | 
O=[N+]([O-])c1cc(S(=O)(=O)Cc2ccc(F)cc2)ccc1N1CCN(CCO)CC1 | 29.96% | 54.2% | 
COc1cccc(CS(=O)(=O)c2ccc(N3CCN(CCO)CC3)c([N+](=O)[O-])c2)c1 | inactive | 15.23% | 
O=[N+]([O-])c1cccc(CN2CCN(c3ccc(S(=O)(=O)Cc4ccccc4)cc3[N+](=O)[O-])CC2)c1 | inactive | 57.27% | 
CCN1CCN(c2ccc(S(=O)(=O)Cc3cccc(OC)c3)cc2[N+](=O)[O-])CC1 | 33.13% | 63.29% | Activity (Mus musculus [5]): Active; IC50 (J774.A1 [1]): 19.6 µM; Activity (J774.A1 [1]): Active; Activity (Mus musculus [6]): Active; Activity (Mus musculus [7]): Active; Activity (Mus musculus [8]): Active; IC50 (J774.A1 [2]): 5.66 µM; Activity (J774.A1 [2]): Dose-Dependent Effect; Activity (Mus musculus [9]): Active; Activity (Mus musculus [10]): Active; Activity (Mus musculus [11]): Active; Activity (Mus musculus [12]): Active; Activity (Mus musculus [13]): Active; Activity (Mus musculus [14]): Active; Activity (Mus musculus [15]): Active
COc1cccc(CS(=O)(=O)c2ccc(N3CCN(C(C)=O)CC3)c([N+](=O)[O-])c2)c1 | inactive | 5.7% | 
CCN1CCN(c2ccc(S(=O)(=O)Cc3cccc(F)c3)cc2[N+](=O)[O-])CC1 | 24.43% | 58.89% | 
CC(=O)N1CCN(c2ccc(S(=O)(=O)Cc3ccccc3)cc2[N+](=O)[O-])CC1 | 19.12% | 40.41% | 
O=[N+]([O-])c1cc(S(=O)(=O)Cc2ccccc2)ccc1N1CCN(CCO)CC1 | 29.04% | 56.59% | 
Cc1ccc(CS(=O)(=O)c2ccc(N3CCN(c4ccc([N+](=O)[O-])cc4)CC3)c([N+](=O)[O-])c2)cc1 | inactive | inactive | 
COc1cccc(CS(=O)(=O)c2ccc(N3CCNCC3)c([N+](=O)[O-])c2)c1 | inactive | 18.18% | 
CN1CCN(c2ccc(S(=O)(=O)Cc3ccccc3)cc2[N+](=O)[O-])CC1 | 16.86% | 53.04% | 
O=[N+]([O-])c1ccc(N2CCN(c3ccc(S(=O)(=O)Cc4ccc(F)cc4)cc3[N+](=O)[O-])CC2)cc1 | 18.6% | 62.47% | 
O=[N+]([O-])c1cccc(CN2CCN(c3ccc(S(=O)(=O)Cc4ccc(F)cc4)cc3[N+](=O)[O-])CC2)c1 | 27.46% | 59.52% | 
CCN1CCN(c2ccc(S(=O)(=O)Cc3ccc(F)cc3)cc2[N+](=O)[O-])CC1 | inactive | 31.39% | 

Compound | Activity (J774.A1 [3]) | Activity (J774.A1 [4]) | further results
C[C@@H]1C[C@H]2[C@@H]3CCC4=CC(=O)C=C[C@]4(C)[C@@]3(F)[C@@H](O)C[C@]2(C)[C@@]1(O)C(=O)CO |  |  | Activity (Mus musculus [6]): Active; Activity (Mus musculus [7]): Active; Activity (Mus musculus [13]): Active
O=[N+]([O-])c1cc(S(=O)(=O)Cc2cccc(F)c2)ccc1N1CCN(CCO)CC1 | inactive | 4.55% | 
CC(=O)N1CCN(c2ccc(S(=O)(=O)Cc3cccc(F)c3)cc2[N+](=O)[O-])CC1 | 36.28% | 62.38% | IC50 (J774.A1 [1]): 28.9 µM; Activity (J774.A1 [1]): Active; IC50 (J774.A1 [2]): 14.7 µM; Activity (J774.A1 [2]): Dose-Dependent Effect
COCCN1CCN(c2ccc(S(=O)(=O)Cc3cccc(F)c3)cc2[N+](=O)[O-])CC1 | inactive | 0.29% | 
CCN1CCN(c2ccc(S(=O)(=O)Cc3ccc(C)cc3)cc2[N+](=O)[O-])CC1 | inactive | 52.95% | 
COCCN1CCN(c2ccc(S(=O)(=O)Cc3cccc(OC)c3)cc2[N+](=O)[O-])CC1 | inactive | inactive | 
O=[N+]([O-])c1cccc(CN2CCN(c3ccc(S(=O)(=O)Cc4cccc(F)c4)cc3[N+](=O)[O-])CC2)c1 | 22.51% | 59.44% | 
CC(=O)N1CCN(c2ccc(S(=O)(=O)Cc3ccc(F)cc3)cc2[N+](=O)[O-])CC1 | 10.99% | 33.81% | 
COCCN1CCN(c2ccc(S(=O)(=O)Cc3ccc(C)cc3)cc2[N+](=O)[O-])CC1 | inactive | 2.98% | 
CN(C)c1ccc(S(=O)(=O)Cc2ccccc2)cc1[N+](=O)[O-] | inactive | inactive | 
O=[N+]([O-])c1ccc(N2CCN(c3ccc(S(=O)(=O)Cc4ccccc4)cc3[N+](=O)[O-])CC2)cc1 | inactive | 51.52% | 
COCCN1CCN(c2ccc(S(=O)(=O)Cc3ccc(F)cc3)cc2[N+](=O)[O-])CC1 | inactive | 12.89% | 
CN(C)c1ccc(S(=O)(=O)Cc2ccc(F)cc2)cc1[N+](=O)[O-] | inactive | inactive | 
CCN1CCN(c2ccc(S(=O)(=O)Cc3ccccc3)cc2[N+](=O)[O-])CC1 | inactive | 21.24% | 
CC(=O)N1CCN(c2ccc(S(=O)(=O)Cc3ccc(C)cc3)cc2[N+](=O)[O-])CC1 | inactive | 16.83% | 
COCCN1CCN(c2ccc(S(=O)(=O)Cc3ccccc3)cc2[N+](=O)[O-])CC1 | inactive | inactive | 
Cc1ccc(CS(=O)(=O)c2ccc(N3CCN(CCO)CC3)c([N+](=O)[O-])c2)cc1 | inactive | inactive | 
CN(C)CCS(=O)(=O)Cc1ccc(Br)cc1 | inactive | 79.61% | 
COc1cccc(CS(=O)(=O)c2ccc(N(C)C)c([N+](=O)[O-])c2)c1 | inactive | 8.62% | 
